Measurements published in ChEMBL document CHEMBL3046444, “Antiproliferative activity and synthesis of 8-prenylnaringenin derivatives by demethylation of 7-O- and 4'-O-substituted isoxanthohumols” (2012).
Converted amounts (≈) assume the structure as drawn. The source made the active and inactive calls. No cut-off for these calls is given here.

Legend:
Format in all cases: functional
[1] = test system: HT-29; assay: Antiproliferative activity against Homo sapiens (human) HT-29 cells after 72 hr by SRB assay; conditions: for IC50: HT-29, 72 h, read-out: ID50 (the source's name)
In short: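 HT-29 colon adenocarcinoma cells were plated at 10^5/ml in RPMI 1640/Opti-MEM (1:1) with 5% FBS, antibiotics, 1 mM pyruvate and 2 mM glutamine. Test agents (0.1–100 μg/ml, solvent-matched controls) were added after 24 h and left for 72 h. Cells were TCA-fixed and stained 30 min with 0.4% SRB in 1% acetic acid, dye extracted with 10 mM Tris, OD 540 nm. Triplicates, 3–5 experiments; ID50 (μg/ml).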

[2] = test system: MCF7; assay: Antiproliferative activity against Homo sapiens (human) MCF7 cells after 72 hr by SRB assay; conditions: for IC50: MCF7, 72 h, read-out: ID50 (the source's name)
In short: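 MCF-7 breast cancer cells at 10^5/ml in Eagle's medium with 10% FBS, antibiotics, 2 mM glutamine, 1.0 mM pyruvate, 1% amino acids and 0.8 mg/l insulin, 37°C, 5% CO2. After 24 h, compounds at 0.1–100 μg/ml (acetone/ethanol controls) were added for 72 h. SRB read-out: cold 50% TCA fixation, 0.4% SRB stain, Tris extraction, 540 nm. Triplicates, repeated 3–5 times; 50% proliferation inhibition dose (ID50, μg/ml).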

[3] = test system: CCRF-CEM; assay: Antiproliferative activity against Homo sapiens (human) CCRF-CEM cells after 72 hr by MTT assay; conditions: for IC50: read-out: ID50 (the source's name)
In short: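 Human leukemia CCRF/CEM cells seeded at 10^5/ml in RPMI 1640 with 10% FBS, penicillin/streptomycin and 2 mM L-glutamine at 37°C, 5% CO2. Compounds were added after 24 h at 0.1–100 μg/ml, with acetone or ethanol vehicle controls, and exposure ran 72 h. MTT was given for 4 h, formazan solubilized in SDS/DMF for 24 h, and read at 570 nm. Triplicates, 3–5 repeats; ID50 in μg/ml vs untreated.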

| IC50 [1] [µg/mL] | IC50 [2] [µg/mL] | IC50 [3] [µg/mL] | Compound | ID50 [1] | ID50 [2] | ID50 [3] |
| --- | --- | --- | --- | --- | --- | --- |
|  |  |  | C=CCOc1ccc(C2CC(=O)c3c(O)cc(OCC=C)c(CC=C(C)C)c3O2)cc1 (configuration not stated) | inactive | inactive | inactive |
|  |  |  | CCCCCCCCCCCCCCCC(=O)Oc1ccc(C2CC(=O)c3c(O)cc(OC(=O)CCCCCCCCCCCCCCC)c(CC=C(C)C)c3O2)cc1 (configuration not stated) | inactive | inactive | inactive |
|  |  |  | CCCCCCCCCCCCCCCC(=O)Oc1ccc([C@@H]2CC(=O)c3c(OC)cc(OC(=O)CCCCCCCCCCCCCCC)c(CC=C(C)C)c3O2)cc1 | inactive | inactive | inactive |
| 36.1 (≈ 85.1 µM) | 28 (≈ 66 µM) | 37 (≈ 87.2 µM) | CC(=O)Oc1ccc(C2CC(=O)c3c(O)cc(OC(C)=O)c(CC=C(C)C)c3O2)cc1 (configuration not stated) [7,4'-DI-O-ACETYL-8-PRENYLNARINGENIN] |  |  |  |
| 32.1 (≈ 73.2 µM) | 16.9 (≈ 38.5 µM) | 23.3 (≈ 53.1 µM) | COc1cc(OC(C)=O)c(CC=C(C)C)c2c1C(=O)C[C@@H](c1ccc(OC(C)=O)cc1)O2 [7,4'-DI-O-ACETYLISOXANTHOHUMOL] |  |  |  |
| 6.2 (≈ 14.3 µM) | 5.2 (≈ 12 µM) | 2.7 (≈ 6.21 µM) | C=CCOc1ccc([C@@H]2CC(=O)c3c(OC)cc(OCC=C)c(CC=C(C)C)c3O2)cc1 [7,4'-DI-O-ALLYLISOXANTHOHUMOL] |  |  |  |
|  | 36.9 (≈ 100 µM) |  | COc1ccc(C2CC(=O)c3c(O)cc(OC)c(CC=C(C)C)c3O2)cc1 (configuration not stated) [7,4'-DI-O-METHYL-8-PRENYLNARINGENIN] | inactive |  | inactive |
| 6 (≈ 15.7 µM) | 6.6 (≈ 17.3 µM) | 5 (≈ 13.1 µM) | COc1ccc([C@@H]2CC(=O)c3c(OC)cc(OC)c(CC=C(C)C)c3O2)cc1 [7,4'-DI-O-METHYLISOXANTHOHUMOL] |  |  |  |
| 8.2 (≈ 16.6 µM) | 7.1 (≈ 14.4 µM) | 4.3 (≈ 8.69 µM) | CCCCCOc1ccc([C@@H]2CC(=O)c3c(OC)cc(OCCCCC)c(CC=C(C)C)c3O2)cc1 [7,4'-DI-O-N-PENTYL-8-ISOXANTHOHUMOL] |  |  |  |
| 6.9 (≈ 16.3 µM) | 8.3 (≈ 19.6 µM) | 5.4 (≈ 12.7 µM) | CCCCCOc1cc(OC)c2c(c1CC=C(C)C)O[C@H](c1ccc(O)cc1)CC2=O [7-O-N-PENTYLISOXANTHOHUMOL] |  |  |  |
| 10 (≈ 24.4 µM) | 3.9 (≈ 9.5 µM) | 4.8 (≈ 11.7 µM) | CCCCCOc1cc(O)c2c(c1CC=C(C)C)OC(c1ccc(O)cc1)CC2=O (configuration not stated) [7-O-PENTYL-8-PRENYLNARINGENIN] |  |  |  |
| 32.6 (≈ 92 µM) | 9.4 (≈ 26.5 µM) | 18.2 (≈ 51.4 µM) | COc1cc(O)c(CC=C(C)C)c2c1C(=O)CC(c1ccc(O)cc1)O2 (configuration not stated) [ISOXANTHOHUMOL] |  |  |  |
| 33.2 (≈ 97.5 µM) | 19.4 (≈ 57 µM) | 24.2 (≈ 71.1 µM) | CC(C)=CCc1c(O)cc(O)c2c1OC(c1ccc(O)cc1)CC2=O (configuration not stated) [SOPHORAFLAVANONE B] |  |  |  |
| 3.8 (≈ 10.7 µM) | 4.7 (≈ 13.3 µM) | 4.1 (≈ 11.6 µM) | COc1cc(O)c(CC=C(C)C)c(O)c1C(=O)/C=C/c1ccc(O)cc1 [XANTHOHUMOL] |  |  |  |
